The test system of data set [1] is Rattus norvegicus. Nature of the data set: Antiinflammatory activity in Wister albino rat assessed as inhibition of carrageenan-induced paw edema volume at 50 mg/kg, ip administered 1 hr before carrageenan challenge measured after 4 hrs. It is filed as functional. The conditions noted are these: route intraperitoneal. An outline of the steps:
(§1)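 Wistar albino rats of either sex (pregnant females excluded), 160–190 g, 6 per group. Dosed i.p. in DMSO 1 h before 0.1 ml of 1% carrageenan in saline was injected subcutaneously into the right hind paw; DMSO-only controls. Paw volume was read by plethysmometer at 4 h against the initial volume to give oedema volume and % inhibition of oedema.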

In data set [2] the test system is Rattus norvegicus. The experiment in a line: Antiinflammatory activity in Wister albino rat assessed as inhibition of carrageenan-induced paw edema volume at 50 mg/kg, ip administered 1 hr before carrageenan challenge measured after 4 hrs relative to indomethacin. The settings on record: route intraperitoneal. It counts as functional. The arrangement: scale not given: the % may be the effect or the level left. An outline of the steps: as §1

Data set [3] relates to Rattus norvegicus. The experiment in a line: Gastrointestinal toxicity in fasted albino rat assessed ulcer index at 50 mg/kg, po administered for 3 days measured after 1 hr of last dose. It is filed as organism-based. The arrangement: dose 50 mg/kg, route oral. The settings on record: in vivo. An outline of the steps:
(§2)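 Albino rats of either sex (pregnant excluded), 130–150 g, 6 per group, fasted 18 h. Dosed orally for 3 consecutive days in saline with a few drops of Tween 80. Killed 1 h after the last dose; stomach opened along the greater curvature, rinsed, and mucosa examined at 10× for lesions. Ulcer index computed from % incidence/10, mean ulcer number and severity.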

Data set [4] has as its system Rattus norvegicus. Nature of the data set: Antiinflammatory activity in Wister albino rat assessed as inhibition of carrageenan-induced paw edema volume at 10 mg/kg, ip administered 1 hr before carrageenan challenge measured after 4 hrs. It is filed as functional. The settings on record: route intraperitoneal. The method in brief:
as §1

Data set [5] deals with Rattus norvegicus. The experiment in a line: Antiinflammatory activity in ip dosed Wister albino rat assessed as inhibition of carrageenan-induced paw edema volume administered 1 hr before carrageenan challenge measured after 4 hrs. It is filed as functional. The method in brief:
as §1

For data set [6], the system named is Rattus norvegicus. The experiment in a line: Antiinflammatory activity in Wister albino rat assessed as inhibition of carrageenan-induced paw edema volume at 20 mg/kg, ip administered 1 hr before carrageenan challenge measured after 4 hrs. It counts as functional. The conditions noted are these: route intraperitoneal. An outline of the steps:
as §1

In data set [7] the test system is Rattus norvegicus. Nature of the data set: Antiinflammatory activity against carrageenan-induced inflammation in albino rat 6-day-old air pouch model assessed as inhibition of PGE2 level at 50 mg/kg, po administered prior to carrageenan challenge measured after 6 hrs. It counts as functional. The method in brief:
(§3)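 Male albino rats, 200–250 g, 6 per group. Air pouch raised by subcutaneous dorsal air: 20 ml on day 1, 10 ml two days later, 10 ml on day 5. On day 6, oral dosing in saline with a few drops of Tween 80, then 2 ml of 1% carrageenan in saline into the pouch. Exudate was aspirated 6 h later under ether, frozen at −20 °C, and PGE2 measured by ELISA (pg/ml).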

Data set [8] concerns Rattus norvegicus. Nature of the data set: Gastrointestinal toxicity in fasted albino rat assessed ulcer index at 10 mg/kg, po administered for 3 days measured after 1 hr of last dose. The conditions noted are these: in vivo. The arrangement: dose 10 mg/kg, route oral. It counts as organism-based. The method in brief:
as §2

The test system of data set [9] is Rattus norvegicus. Nature of the data set: Antiinflammatory activity against carrageenan-induced inflammation in albino rat 6-day-old air pouch model assessed as inhibition of PGE2 level at 10 mg/kg, po administered prior to carrageenan challenge measured after 6 hrs. It is filed as functional. The method in brief: as §3

`NC(=O)N1N=C(c2ccc(F)cc2)CC1c1ccccc1OCCOc1ccccc1C1CC(c2ccc(F)cc2)=NN1C(N)=O` (stereo not given): the inhibition in vivo at 50 mg/kg in the data set with Rattus norvegicus [1] was 20.8%. In the data set with Rattus norvegicus [2], the Activity amounted to 30.8%.

Consider `NC(=O)N1N=C(c2ccccc2)CC1c1ccccc1OCCOc1ccccc1C1CC(c2ccccc2)=NN1C(N)=O` (stereo not given), for which, in the data set with Rattus norvegicus [1], the inhibition in vivo at 50 mg/kg came out at 43.2%. Further, the Activity in the data set with Rattus norvegicus [2] is on record as 64%.

Turning to `NC(=S)N1N=C(c2ccccc2)CC1c1ccc(OCCOc2ccc(C3CC(c4ccccc4)=NN3C(N)=S)cc2)cc1` (stereo not given), in the data set with Rattus norvegicus [3], the UI came out at 18.5. In addition, in the data set with Rattus norvegicus [4], the inhibition in vivo at 10 mg/kg stood at 74.4%. Besides, the inhibition in vivo at 50 mg/kg in the data set with Rattus norvegicus [1] was 83.5%. In addition, the ED50 in the data set with Rattus norvegicus [5] came out at 23.1 mg/kg. In addition, the inhibition in vivo at 20 mg/kg in the data set on Rattus norvegicus [6] amounted to 79.5%. In addition, the figures for the Activity with Rattus norvegicus [7] and with Rattus norvegicus [2] were 83.33 pg/mL and 123.7%, respectively.

`NC(=S)N1N=C(c2cccs2)CC1c1ccccc1OCCOc1ccccc1C1CC(c2cccs2)=NN1C(N)=S` (stereo not given) returned a UI in the data set with Rattus norvegicus [3] of 14.33. In addition, in the data set on Rattus norvegicus [4], the inhibition in vivo at 10 mg/kg was 59.7%. Also, the inhibition in vivo at 50 mg/kg in the data set on Rattus norvegicus [1] stood at 67.5%. Moreover, the ED50 with Rattus norvegicus [5] worked out at 28.8 mg/kg. The inhibition in vivo at 20 mg/kg with Rattus norvegicus [6] worked out at 61.6%. In addition, the Activity with Rattus norvegicus [7] was 96.5 pg/mL; in the data set on Rattus norvegicus [2] it was 100%.

Consider `Cc1ccc(C2=NN(C(N)=S)C(c3ccc(OCCOc4ccc(C5CC(c6ccc(C)cc6)=NN5C(N)=S)cc4)cc3)C2)cc1` (stereo not given), for which the inhibition in vivo at 50 mg/kg in the data set on Rattus norvegicus [1] came to 34.7%. Moreover, the Activity in the data set on Rattus norvegicus [2] is reported as 51.4%.

In the case of `NC(=S)N1N=C(c2ccccc2)CC1c1ccccc1OCCOc1ccccc1C1CC(c2ccccc2)=NN1C(N)=S` (stereo not given), in the data set on Rattus norvegicus [1], the inhibition in vivo at 50 mg/kg came to 24.5%. In the data set on Rattus norvegicus [2], the Activity came to 36.3%.

In turn, `NC(=S)N1N=C(c2ccc(Cl)cc2)CC1c1ccccc1OCCOc1ccccc1C1CC(c2ccc(Cl)cc2)=NN1C(N)=S` (stereo not given) returned a UI in the data set with Rattus norvegicus [3] of 12.16. The inhibition in vivo at 10 mg/kg with Rattus norvegicus [4] turned out to be 50.3%. The inhibition in vivo at 50 mg/kg in the data set on Rattus norvegicus [1] was 55.2%. Moreover, in the data set with Rattus norvegicus [5], the ED50 was found to be 34.6 mg/kg. In the data set on Rattus norvegicus [6], the inhibition in vivo at 20 mg/kg stood at 53.7%. Also, the Activity came out at 110.83 pg/mL in the data set on Rattus norvegicus [7] and 81.8% with Rattus norvegicus [2].

On to `Cc1ccc(C2=NN(C(N)=O)C(c3ccccc3OCCOc3ccccc3C3CC(c4ccc(C)cc4)=NN3C(N)=O)C2)cc1` (stereo not given), for which, in the data set on Rattus norvegicus [1], the inhibition in vivo at 50 mg/kg was 22.7%. The Activity in the data set on Rattus norvegicus [2] is 33.6%.

For `Cc1ccc(C2=NN(C(N)=S)C(c3ccccc3OCCOc3ccccc3C3CC(c4ccc(C)cc4)=NN3C(N)=S)C2)cc1` (stereo not given), the inhibition in vivo at 50 mg/kg in the data set with Rattus norvegicus [1] is 36.8%. In the data set on Rattus norvegicus [2], the Activity is 54.5%.

In the data set on Rattus norvegicus [3], `NC(=S)N1N=C(c2ccc(F)cc2)CC1c1ccccc1OCCOc1ccccc1C1CC(c2ccc(F)cc2)=NN1C(N)=S` (stereo not given) displayed a UI of 11.51. In addition, the inhibition in vivo at 10 mg/kg in the data set on Rattus norvegicus [4] is 40.9%. Also, in the data set with Rattus norvegicus [1], the inhibition in vivo at 50 mg/kg is 48%. The ED50 with Rattus norvegicus [5] is 40.8 mg/kg. Moreover, the inhibition in vivo at 20 mg/kg in the data set with Rattus norvegicus [6] was determined as 43.2%. In addition, the values for the Activity with Rattus norvegicus [7] and with Rattus norvegicus [2] were 114.67 pg/mL and 71.1%, respectively.

Regarding `NC(=O)N1N=C(c2ccc(Cl)cc2)CC1c1ccccc1OCCOc1ccccc1C1CC(c2ccc(Cl)cc2)=NN1C(N)=O` (stereo not given), the inhibition in vivo at 50 mg/kg in the data set with Rattus norvegicus [1] was found to be 45.3%. Moreover, in the data set on Rattus norvegicus [2], the Activity came out at 67.1%.

In the case of `COc1ccc2c(c1)c(CC(=O)O)c(C)n2C(=O)c1ccc(Cl)cc1` [INDOMETHACIN], the inhibition in vivo at 10 mg/kg in the data set on Rattus norvegicus [4] amounted to 67.5%. For the same compound, the UI in the data set with Rattus norvegicus [8] worked out at 13.49. The Activity in the data set on Rattus norvegicus [9] was found to be 98.33 pg/mL.
